Results published in ChEMBL document CHEMBL3259745, “Identification of trisubstituted-pyrazol carboxamide analogs as novel and potent antagonists of farnesoid X receptor” (Bioorg Med Chem, 2014).
The source made the active and inactive calls. The rule behind the calls is not given here.

Experiments:
Bile acid receptor [1] = target: T1, Bile acid receptor (Homo sapiens, UniProt Q96RI1); assay: Inhibition of GW4064-induced transactivation of FXR (unknown origin) expressed in HEK293T cells after 16 hrs by beta-lactamase reporter gene assay; type: cell-based, HEK-293T
T1 sequence (Q96RI1 whole entry): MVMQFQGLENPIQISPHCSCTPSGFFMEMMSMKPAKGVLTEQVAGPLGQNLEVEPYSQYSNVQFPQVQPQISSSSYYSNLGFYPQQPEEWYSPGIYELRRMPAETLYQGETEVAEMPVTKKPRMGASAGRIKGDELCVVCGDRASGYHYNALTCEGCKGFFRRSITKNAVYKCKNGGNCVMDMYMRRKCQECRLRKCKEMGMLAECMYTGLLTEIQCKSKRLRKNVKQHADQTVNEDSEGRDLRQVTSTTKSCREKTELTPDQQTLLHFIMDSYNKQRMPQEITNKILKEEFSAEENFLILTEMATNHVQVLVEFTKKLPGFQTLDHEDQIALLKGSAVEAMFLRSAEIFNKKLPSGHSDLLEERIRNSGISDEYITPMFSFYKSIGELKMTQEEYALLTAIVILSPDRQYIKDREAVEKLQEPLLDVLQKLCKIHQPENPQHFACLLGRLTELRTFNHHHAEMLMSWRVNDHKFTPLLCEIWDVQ

Bile acid receptor [2] = target: T1, Bile acid receptor; assay: Antagonist activity at human GST-tagged FXR after 20 mins by TR-FRET assay
[3] = target: T2, Bile acid receptor (Homo sapiens) (UniProt Q96RI1); assay: Agonist activity at human FXR
T2 sequence (whole entry): T1 sequence (Q96RI1 whole entry)

[4] = Cytotoxicity against HEK293T cells expressing FXR and beta-lactamase genes assessed as inhibition of cell viability at 40 uM after 16 hrs by CellTiter-Glo luminescent assay relative to control; type: cell-based, HEK-293T; conditions: human, read-out: INH
In short: (§1)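 Viability run alongside the agonist assay in the same GeneBLAzer FXR HEK 293T cells: 20,000 cells/well in phenol red-free DMEM with 2% charcoal/dextran-treated FBS, 0.5% DMSO, 16 h at 37°C. Cooled 20 min, then CellTiter-Glo added for 20 min in dark; luminescence read.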

[5] = target: T2, Bile acid receptor (Homo sapiens); assay: Antagonist activity at human GST-tagged FXR at 13.3 uM after 20 mins by TR-FRET assay relative to control
[6] = target: T2, Bile acid receptor (Homo sapiens); assay: Inhibition of GW4064-induced transactivation of FXR (unknown origin) expressed in HEK293T cells at 40 uM after 16 hrs by beta-lactamase reporter gene assay relative to control; type: cell-based; conditions: HEK-293T
[7] = target: T2, Bile acid receptor (Homo sapiens); assay: Antagonist activity at human GST-tagged FXR at 40 uM after 20 mins by TR-FRET assay relative to control
[8] = target: T2, Bile acid receptor (Homo sapiens); assay: Agonist activity at FXR (unknown origin) expressed in HEK293T cells after 16 hrs by beta-lactamase reporter gene assay relative to control; type: cell-based; conditions: HEK-293T
[9] = target: T2, Bile acid receptor (Homo sapiens); assay: Inhibition of GW4064-induced transactivation of FXR (unknown origin) expressed in HEK293T cells at 1 uM after 16 hrs by beta-lactamase reporter gene assay relative to control; type: cell-based; conditions: HEK-293T
[10] = target: T2, Bile acid receptor (Homo sapiens); assay: Antagonist activity at human GST-tagged FXR at 4.4 uM after 20 mins by TR-FRET assay relative to control
[11] = target: T2, Bile acid receptor (Homo sapiens); assay: Ratio of E16 IC50 to compound IC50 for human GST-tagged FXR after 20 mins by TR-FRET assay
[12] = target: T2, Bile acid receptor (Homo sapiens); assay: Antagonist activity at human GST-tagged FXR at 164 nM after 20 mins by TR-FRET assay relative to control
[13] = target: T2, Bile acid receptor (Homo sapiens); assay: Antagonist activity at human GST-tagged FXR at 493 nM after 20 mins by TR-FRET assay relative to control
[14] = Cytotoxicity against HEK293T cells expressing FXR and beta-lactamase genes assessed as inhibition of cell viability at 4.4 uM after 16 hrs by CellTiter-Glo luminescent assay relative to control; type: cell-based, HEK-293T; conditions: human, read-out: INH; in short: as §1
[15] = target: T2, Bile acid receptor (Homo sapiens); assay: Antagonist activity at human GST-tagged FXR at […] nM after 20 mins by TR-FRET assay relative to control

Compound	Activity [3]	cytotoxicity at 16 h, 40 µM [4] [%]	inhibition [6] [%]	Activity [8]	further results
O=C(Nc1ccc(F)c(S(=O)(=O)N2CCOCC2)c1)c1cnn(-c2ccccc2)c1	inactive	27.4	80.3		IC50 (Bile acid receptor [1]): 9.4 µM; IC50 (Bile acid receptor [2]): 8.3 µM; inhibition [5]: 83.8%
COc1cccc(Cn2cc(C(=O)N(C)c3ccc(C)c(S(=O)(=O)N4CCOCC4)c3)c(-c3cccc(OC)c3)n2)c1		19.7	23.8	inactive	inhibition [7]: 69.7%; inhibition [9]: inactive
Cc1ccc(NC(=O)c2cnn(-c3cccnc3)c2)cc1S(=O)(=O)N1CCOCC1	inactive	27.9	16.1		inhibition [5]: 18.8%
COc1cccc(Cn2cc(C(=O)Nc3ccc(C)c(S(=O)(=O)N4CCOCC4)c3)c(C(C)C)n2)c1		< 5	99.2	inactive	inhibition [10]: 101%
Cc1ccc(-c2nn(-c3cccc(C(F)(F)F)c3)cc2C(=O)Nc2ccc(C)c(S(=O)(=O)N3CCOCC3)c2)cc1		7.3	54.8	inactive	Ratio IC50 [11]: 3; inhibition [12]: 77.5%
COc1cccc(Cn2cc(C(=O)Nc3ccc(C)c(S(=O)(=O)N4CCOCC4)c3)c(-c3cccc(OC)c3)n2)c1		< 5	89.4	inactive	inhibition [13]: 114%
Cc1ccc(-c2nn(Cc3cccc(C(F)(F)F)c3)cc2C(=O)Nc2ccc(C)c(S(=O)(=O)N3CCOCC3)c2)cc1		< 5	93.4	inactive	inhibition [12]: 99.2%
Cc1ccc(-c2nn(-c3ccc(F)cc3)cc2C(=O)Nc2ccc(C)c(S(=O)(=O)N3CCOCC3)c2)cc1		18.5	72	inactive	Ratio IC50 [11]: 3; inhibition [13]: 95%
Cc1ccc(-c2nn(Cc3ccc4ccccc4c3)cc2C(=O)Nc2ccc(C)c(S(=O)(=O)N3CCOCC3)c2)cc1			84.4	inactive	cytotoxicity at 16 h, 4.4 µM [14]: 7.9%; inhibition [12]: 97.8%
C[C@H](CCC(=O)O)[C@H]1CC[C@H]2[C@@H]3CC[C@@H]4C[C@H](O)CC[C@]4(C)[C@H]3CC[C@]12C [LITHOCHOLIC ACID]		< 5			
Cc1ccc(-c2nn(-c3ccccc3)cc2C(=O)Nc2cccc(S(=O)(=O)N3CCOCC3)c2)cc1	inactive	5.4	32.8		inhibition [13]: 27.5%
COc1cccc(Cn2cc(C(=O)Nc3ccc(C)c(S(=O)(=O)N4CCOCC4)c3)c(-c3ccc(C(F)(F)F)cc3)n2)c1		< 5	97.6	inactive	inhibition [12]: 109%
O=C(Nc1cccc(S(=O)(=O)N2CCOCC2)c1)c1cn(-c2ccccc2)nc1-c1ccc(Cl)cc1	inactive	< 5	38.8		inhibition [15]: 36.9%
Cc1ccc(NC(=O)c2cnn(-c3ccccc3)c2C(F)(F)F)cc1S(=O)(=O)N1CCOCC1	inactive	51.3	101		IC50 (Bile acid receptor [1]): 11.8 µM; IC50 (Bile acid receptor [2]): 0.996 µM; inhibition [5]: 99.8%
Cc1ccc(NC(=O)c2c(C)nn(-c3ccccc3)c2C)cc1S(=O)(=O)N1CCOCC1	inactive	47.4	99		IC50 (Bile acid receptor [1]): 11.8 µM; IC50 (Bile acid receptor [2]): 3.3 µM; inhibition [5]: 70.6%
Cc1cccc(-n2ncc(C(=O)Nc3cccc(S(=O)(=O)N4CCOCC4)c3)c2C)c1	inactive	< 5	66.9		IC50 (Bile acid receptor [1]): 29.3 µM; IC50 (Bile acid receptor [2]): 6.6 µM; inhibition [5]: 85.1%
COc1cccc(Cn2cc(CNc3ccc(C)c(S(=O)(=O)N4CCOCC4)c3)c(C(C)C)n2)c1		13.9	64.8	inactive	inhibition [9]: inactive; inhibition [10]: 72.5%
O=C(Nc1cccc(S(=O)(=O)N2CCOCC2)c1)c1cn(-c2ccccc2)nc1-c1ccccc1	inactive	7.1	54.9		inhibition [13]: 44.4%

Compound	Activity [3]	cytotoxicity at 16 h, 40 µM [4] [%]	inhibition [6] [%]	Activity [8]	further results
COCCc1nn(C(C)C)cc1C(=O)Nc1ccc(C)c(S(=O)(=O)N2CCOCC2)c1		< 5	62.5	inactive	inhibition [7]: 98.2%
O=C(Nc1ccc(S(=O)(=O)N2CCOCC2)cc1)c1cn(-c2ccccc2)nc1-c1ccc(Cl)cc1	inactive	< 5	20.6		inhibition [15]: 17.8%
Cc1ccc(-c2nn(C(C)C)cc2C(=O)N(C)c2ccc(C)c(S(=O)(=O)N3CCOCC3)c2)cc1		15	86.4	inactive	inhibition [7]: 133%; inhibition [9]: inactive
Cc1ccc(-c2nn(CCCCO)cc2C(=O)Nc2ccc(C)c(S(=O)(=O)N3CCOCC3)c2)cc1		5.9	97.6	inactive	inhibition [13]: 89.3%
COCCc1nn(Cc2cccc(OC)c2)cc1C(=O)Nc1ccc(C)c(S(=O)(=O)N2CCOCC2)c1		< 5	95.9	inactive	inhibition [5]: 114%
Cc1ccc(NC(=O)c2cn(C(C)C)nc2-c2ccc(C(F)(F)F)cc2)cc1S(=O)(=O)N1CCOCC1		19.5	100	inactive	inhibition [10]: 133%
O=C(Nc1ccc(S(=O)(=O)N2CCOCC2)cc1)c1cn(-c2ccccc2)nc1-c1ccccc1	inactive	7.4	18.6		inhibition [13]: 12.7%
Cc1ccc(-c2nn(-c3ccccc3)cc2C(=O)Nc2ccc(C)c(S(=O)(=O)N3CCOCC3)c2)cc1	inactive	17.9	77.2		inhibition [12]: 100%
COc1cccc(-c2nn(C(C)C)cc2C(=O)Nc2ccc(C)c(S(=O)(=O)N3CCOCC3)c2)c1			97.8	inactive	cytotoxicity at 16 h, 4.4 µM [14]: 10.8%; inhibition [5]: 150%
O=C(Nc1ccc(S(=O)(=O)N2CCOCC2)cc1)c1cn(-c2ccccc2)nc1-c1ccc(F)cc1	inactive	< 5	34.7		inhibition [12]: 21.2%
CC(C)c1onc(-c2c(Cl)cccc2Cl)c1COc1ccc(/C=C/c2cccc(C(=O)O)c2)c(Cl)c1		< 5			
O=C(Nc1cccc(S(=O)(=O)N2CCOCC2)c1)c1cn(-c2ccccc2)nc1-c1ccc(F)cc1	inactive	16.3	42.6		inhibition [13]: 53.3%
Cc1ccc(-c2nn(C(C)C)cc2C(=O)Nc2ccc(C)c(S(=O)(=O)N3CCOCC3)c2)cc1		< 5	99.1	inactive	inhibition [10]: 131%
Cc1ccc(-c2nn(-c3cccc(Cl)c3)cc2C(=O)Nc2ccc(C)c(S(=O)(=O)N3CCOCC3)c2)cc1		< 5	60.6	inactive	Ratio IC50 [11]: 3; inhibition [12]: 99.3%
COc1ccc(-c2nn(-c3ccccc3)cc2C(=O)Nc2cc(S(=O)(=O)N3CCOCC3)ccc2N2CCOCC2)cc1	inactive	< 5	27		inhibition [15]: 11.6%
Cc1ccc(-c2nn(-c3ccc(Cl)cc3Cl)cc2C(=O)Nc2ccc(C)c(S(=O)(=O)N3CCOCC3)c2)cc1		< 5	89.9	inactive	Ratio IC50 [11]: 3; inhibition [12]: 120%
Cc1ccc(-c2nn(C(C)C)cc2CNc2ccc(C)c(S(=O)(=O)N3CCOCC3)c2)cc1		10.5	36.8	inactive	inhibition [9]: inactive; inhibition [5]: 99.5%
